The list is not random: actives were taken first. Their share in the collection is about 3.5%.
Pf gametocyte – kills late stage P. falciparum gametocytes; P. falciparum stage V gametocytes, ATP luminescence, 24 h; inhibition, % at 10.9 µM; 0.065% of 150,000 active;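 active = inhibition above the mean plus 3 SD of compounds within the control limits, set per campaign, cut at about 38% in these data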;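 note: 0% = DMSO wells and 100% = medium only without gametocytes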
NF-kB expr up – compounds increasing NF-kB expression in human neuronal cells | NF-kB reporter expression; hits give high values | fold change at 12.5 µM | 1.6% of 190,000 active; in the data active = fold change above about 3.3
STAT1 activator – increases IFN-gamma driven STAT1 reporter signal; NIH 3T3 STAT1-luciferase reporter, luminescence; 100% = IFN-gamma alone, no compound; activation (% of control), % at 5.5 µM; 2.6% of 200,000 active;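 active = activation above the screen-wide mean activation plus 3 SD, cut at about 130% in these data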;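 note: raw ratio to IFN-gamma control signal so 100% means no change and 0% no light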
APP 5'UTR act – APP 5'UTR luciferase reporter activation; activation, % at 2 µM; 1% of 190,000 active; AID 1276; SH-SY5Y APP 5'UTR luciferase reporter, luminescence; zero percent = DMSO vehicle wells;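 active = activation above a set limit, based on mean plus 3 SD of controls, cut at about 140% in these data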
FLuc stim CS – firefly luciferase counter-screen for stimulation assays | AID 1027 | 200,000 tested, under 10 active | activation factor at 10 µM | P08659 | ATPlite luciferase biochemical, luminescence, 10 min; 0 = ATP-free wells, 1 = DMSO control;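 active = luciferase activation factor, scaled between plate controls, of at least 2 with compound at 10 µM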
Target sequence (P08659 whole entry, looked up): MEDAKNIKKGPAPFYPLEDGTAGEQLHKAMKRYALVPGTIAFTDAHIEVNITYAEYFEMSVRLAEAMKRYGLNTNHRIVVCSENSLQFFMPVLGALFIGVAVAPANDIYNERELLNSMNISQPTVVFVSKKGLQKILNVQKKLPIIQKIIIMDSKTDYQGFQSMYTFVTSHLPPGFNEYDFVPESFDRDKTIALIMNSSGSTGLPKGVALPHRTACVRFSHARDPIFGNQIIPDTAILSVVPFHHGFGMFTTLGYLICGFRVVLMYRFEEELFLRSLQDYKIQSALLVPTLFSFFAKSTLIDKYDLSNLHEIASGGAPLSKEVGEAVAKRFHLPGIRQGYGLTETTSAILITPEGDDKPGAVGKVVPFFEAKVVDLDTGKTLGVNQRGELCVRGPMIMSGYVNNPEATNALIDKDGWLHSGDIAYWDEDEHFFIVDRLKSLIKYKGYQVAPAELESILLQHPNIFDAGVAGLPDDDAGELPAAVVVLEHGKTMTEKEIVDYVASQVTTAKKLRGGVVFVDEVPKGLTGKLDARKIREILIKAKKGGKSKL
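System: luciferase plus luciferin reagent, cell-free; medium: PBS as buffer for the ATP substrate; dosing: test compounds dosed from 2 mM stocks in 100% DMSO; timing: 10 min post-reagent at room temperature; measured by: luminescence measurement of luciferase light output; evaluation: luciferase activation, seen as luminescence increase over controls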
FLuc inhib CS – Photinus pyralis luciferase inhibition counter-screen | P08659 | inhibition, % at 10 µM | ATPLite firefly luciferase biochemical luminescence, 10 min | 1.5% of 200,000 active;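 active = inhibition above about 50% when tested at 10 µM, limit read from the data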
* = called active by the depositor; nt = not tested or not shown.

SMILES	Pf gametocyte	NF-kB expr up	STAT1 activator	APP 5'UTR act	FLuc stim CS	FLuc inhib CS
Cc1cc(=O)n2c(C(=O)Nc3ccc(C(=O)OC(C)C)cc3)c(C(=O)Nc3ccccc3)sc2n1	-18.4	1.08	103.8	15.3	1	-3.9
CCOC(=O)c1cnn(-c2ccc(C)cc2)c1N	nt	1.95	111.1	29.2	0.9	5.8
C=CC[C@@H](CC(=O)N[C@H](CO)Cc1ccccc1)C(=O)NC[C@@H](OC(=O)[C@@H](CC=C)Cc1ccc(F)cc1)c1ccccc1	11.9	nt	nt	nt	nt	nt
CCc1ccc(NC(=S)N(Cc2ccccc2)Cc2ccccn2)cc1	2.2	1.07	109.6	20.2	1	-3.7
CCOC(=O)c1sc(=NC(=O)c2ccc(C)cc2)n(C)c1C	-17.7	3.67*	139.2*	74.9	0.8	20.6
Clc1ccc(-n2nnnc2-c2ccno2)cc1	9.8	nt	nt	nt	nt	nt
O=C1c2ccccc2S(=O)(=O)N1CCOc1ccccc1	22.4	1.71	103.3	2.0	1	4.4
NC(=O)c1c(NC(=O)c2ccccc2)sc2c1CCC2	-27.6	nt	nt	nt	nt	nt
O=C(COc1ccccc1C(=O)c1cnn(-c2ccccc2)c1)Nc1ccccc1	nt	1.38	120.5	30.6	0.3	73.6*
OCc1cn(-c2ccccc2)nc1-c1ccc2c(c1)OCCO2	-22.6	2.36	143.6*	61.6	1	1.5
O=C(C1COc2ccccc2O1)N1CCc2ccccc21 (configuration not stated)	nt	1.88	130.9*	50.4	1	0.1
CC(C)(C)/C(O)=C/c1nc2ccccc2[nH]c1=O	-10.3	1.51	97.2	13.0	1	2.9
Cc1ccc(C(=O)Nc2nc(-c3ccccn3)cs2)o1	-3.0	nt	nt	nt	nt	nt
COc1cc(/C=N/Nc2nc(Nc3ccccc3)nc(N3CCCCC3)n2)ccc1OCC(=O)O	-28.6	1.36	102.6	15.7	0.5	50.8*
COc1cc(C(=O)Nc2cccc(-c3nc4cc(C)ccc4o3)c2)cc(OC)c1OC	-7.8	1.23	107.6	41.8	0.7	29.3
COc1ccc(C(=O)C2CCCN(C3Cc4ccccc4C3)C2)c(OC)c1 (configuration not stated)	nt	0.83	92.4	13.5	1.1	-5.6
O=c1c2ccccc2nnn1COc1ccc(Cl)cc1Br	15.0	1.11	133.0*	80.3	1	2.7
COc1ccc(N=CC2=C(O)CCCC2=O)cc1	nt	1.67	136.0*	-1.8	0.9	7.2
Cc1ccc2nc(-c3ccc(NC(=S)NC(=O)CC(C)C)cc3)sc2c1	nt	1.39	114.0	78.7	1	-0.4
C/C(=N\NC(=O)c1nn(C)cc1Br)c1ccncc1	-9.9	1.28	113.2	-2.3	0.9	5.0
CC(=O)c1ccc(NC(=O)c2cnn3ccccc23)cc1	nt	3.14	22.5	105.3	0.6	42.5
CC(C)NC(=S)NCc1cccnc1	1.8	0.97	100.6	-6.5	1	-4.5
CCOC(=O)c1sc(=NC(=O)c2cccc(C)c2)n(C)c1C	nt	3.49*	142.5*	161.9*	0.6	40.3
Cc1ccc2[nH]c(-c3cccc(F)c3)cc(=O)c2c1	-4.5	3.79*	120.8	-93.2	0.8	20.4
Nc1cc2sc(-c3ccc(C(=O)O)cc3)nc2cc1Cl	13.8	3.12	107.1	102.6	0.2	76.3*
SMILES	Pf gametocyte	NF-kB expr up	STAT1 activator	APP 5'UTR act	FLuc stim CS	FLuc inhib CS
Nc1nc(Nc2cccc(F)c2)nc2ccccc12	4.9	5.3*	145.2*	96.5	0.4	57.1*
COc1cccc(C=Nc2ccc3c(c2)OCCO3)c1O	nt	0.8	101.3	-13.9	0	96.0*
CCC(CC)NC(=O)CN(c1ccccc1OC)S(=O)(=O)c1cccs1	-3.4	nt	nt	nt	nt	nt
C/C(=N\Nc1ccc(C(=O)O)cc1)c1ccc(-n2ccnc2)cc1	-29.0	1.02	138.3*	102.1	1	1.1
CCN(CC)S(=O)(=O)c1ccc(C)c(NC(=S)NC2CCCCC2)c1	17.8	nt	nt	nt	nt	nt
COc1coc(/C=C/C(=O)O)cc1=O	13.9	1.03	103.6	6.5	1	-0.9
O=C(CN1CCCCCC1)Nc1cccc([N+](=O)[O-])c1	nt	1.15	106.0	13.0	1.1	-5.8
C=CCNC(=O)c1c(Br)cnn1-c1ccc(C)cc1	8.8	2.95	147.4*	75.7	0.8	19.7
